Columns and labels:
[1] = DPPH radical scavenging assay; conditions: for EC50: DPPH radical scavenging; for Inhibition% ± SEM: DPPH, measured at 400 μM, 3 repetitions
Method in brief: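 DPPH solution (110 μM) mixed with samples at various concentrations and kept in the dark for 30 min. Absorbance read at 517 nm. Percent inhibition and EC50 calculated from absorbance changes. Each concentration run in triplicate.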

tyrosinase enzyme = tyrosinase enzyme (Agaricus bisporus, UniProt C7FF04); assay: Kinetic study of tyrosinase inhibition; assay type: biochemical; conditions: Lineweaver-Burk plot, L-DOPA substrate; Km increased, Vmax constant
Sequence of tyrosinase enzyme (C7FF04 2-392): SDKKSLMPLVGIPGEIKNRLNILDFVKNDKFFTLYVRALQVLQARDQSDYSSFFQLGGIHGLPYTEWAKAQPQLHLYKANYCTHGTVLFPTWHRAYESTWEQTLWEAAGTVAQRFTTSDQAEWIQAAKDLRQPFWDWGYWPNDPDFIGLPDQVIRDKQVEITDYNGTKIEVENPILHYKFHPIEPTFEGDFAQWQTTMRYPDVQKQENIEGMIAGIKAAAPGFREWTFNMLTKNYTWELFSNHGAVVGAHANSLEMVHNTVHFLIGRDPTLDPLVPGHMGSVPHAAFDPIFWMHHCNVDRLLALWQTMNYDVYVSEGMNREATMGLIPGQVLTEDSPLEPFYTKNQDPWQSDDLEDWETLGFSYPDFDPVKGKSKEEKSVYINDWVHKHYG

Row | Compound | EC50 [1] [µM] | Inhibition% ± SEM [1] [%] | type of inhibition (tyrosinase enzyme)
1 | Cc1c(O)c(=O)ccn1-c1cccc(C(=O)N/N=C/c2ccccc2C(=O)O)c1 [Compound 6f, (E)-2-((2-(3-(3-Hydroxy-2-methyl-4-oxopyridin-1(4H)-yl)benzoyl) hydrazono)methyl) benzoic acid] | > 400 | 35.01 ± 5.71 | –
2 | COc1cc(OC)c(/C=N/NC(=O)c2cccc(-n3ccc(=O)c(O)c3C)c2)c(OC)c1 [Compound 6d, (E)-3-(3-Hydroxy-2-methyl-4-oxopyridin-1(4H)-yl)-N'-(2,4,6-trimethoxybenzylidene)benzohydrazide] | > 400 | 35.16 ± 1.37 | –
3 | COc1cccc(/C=N/NC(=O)c2cccc(-n3ccc(=O)c(O)c3C)c2)c1O [Compound 6c, (E)-3-(3-Hydroxy-2-methyl-4-oxopyridin-1(4H)-yl)-N'-(2-hydroxy-3-methoxybenzylidene) benzohydrazide] | > 400 | 48.06 ± 2.25 | –
4 | Cc1c(O)c(=O)ccn1-c1cccc(C(=O)N/N=C/c2ccccc2Br)c1 [Compound 6e, (E)-N'-(2-bromobenzylidene)-3-(3-hydroxy-2-methyl-4-oxopyridin-1(4H)-yl)benzohydrazide] | > 400 | 19.59 ± 1.76 | –
5 | Cc1c(O)c(=O)ccn1-c1cccc(C(=O)NN=Cc2c(Cl)cccc2Cl)c1 [Compound 6h, N'-(2,6-dichlorobenzylidene)-3-(3-hydroxy-2-methyl-4-oxopyridin-1(4H)-yl)benzohydrazide] | > 400 | 44.55 ± 0.91 | –
6 | Cc1c(O)c(=O)ccn1-c1cccc(C(=O)N/N=C/c2cccc(Cl)c2)c1 [Compound 6g, (E)-N'-(3-chlorobenzylidene)-3-(3-hydroxy-2-methyl-4-oxopyridin-1(4H)-yl) benzohydrazide] | > 400 | 44.20 ± 2.41 | –
7 | Cc1c(O)c(=O)ccn1-c1cccc(C(=O)N/N=C/c2cc(Cl)ccc2[N+](=O)[O-])c1 [Compound 6i, (E)-N'-(5-chloro-2-nitrobenzylidene)-3-(3-hydroxy-2-methyl-4-oxopyridin-1(4H)-yl)benzohydrazide] | 174 | 67.65 ± 0.85 | –
8 | Cc1c(O)c(=O)ccn1-c1cccc(C(=O)N/N=C/c2ccc(O)c(O)c2)c1 [Compound 6a, (E)-N'-(3,4-dihydroxybenzylidene)-3-(3-hydroxy-2-methyl-4-oxopyridin-1(4H)-yl) benzohydrazide] | – | 90.06 ± 3.75 | –
9 | COc1cc(/C=N/NC(=O)c2cccc(-n3ccc(=O)c(O)c3C)c2)ccc1O [Compound 6b, (E)-3-(3-Hydroxy-2-methyl-4-oxopyridin-1(4H)-yl)-N'-(4-hydroxy-3-methoxybenzylidene)benzohydrazide] | – | 84.64 ± 2.68 | competitive inhibitor
10 | Cc1c(O)c(=O)ccn1-c1cccc(C(=O)N/N=C/Cc2ccccc2)c1 [Compound 6j, (E)-3-(3-Hydroxy-2-methyl-4-oxopyridin-1(4H)-yl)-N'-(2-phenylethylidene)benzohydrazide] | – | 68.59 ± 1.14 | –
11 | O=c1c(O)c(-c2ccc(O)c(O)c2)oc2cc(O)cc(O)c12 [Quercetin, reference compound] | 8.98 ± 0.05 | – | –
